Measured values published in ChEMBL document CHEMBL2062388, “Integrated virtual screening for the identification of novel and selective peroxisome proliferator-activated receptor (PPAR) scaffolds” (J Med Chem, 2012).
Calls of active or inactive are those of the source. No cut-off for these calls is given here.

Assays:
[1] = Octanol-water partition coefficient, log P of the compound; type: physicochemical
[2] = molecular target: T1, Peroxisome proliferator-activated receptor alpha (Homo sapiens) (UniProt Q07869); test: Displacement of pan-PPAR fluormone from PPARalpha LBD at >= 100 uM by TR-FRET based LanthaScreen assay
T1 sequence (whole entry): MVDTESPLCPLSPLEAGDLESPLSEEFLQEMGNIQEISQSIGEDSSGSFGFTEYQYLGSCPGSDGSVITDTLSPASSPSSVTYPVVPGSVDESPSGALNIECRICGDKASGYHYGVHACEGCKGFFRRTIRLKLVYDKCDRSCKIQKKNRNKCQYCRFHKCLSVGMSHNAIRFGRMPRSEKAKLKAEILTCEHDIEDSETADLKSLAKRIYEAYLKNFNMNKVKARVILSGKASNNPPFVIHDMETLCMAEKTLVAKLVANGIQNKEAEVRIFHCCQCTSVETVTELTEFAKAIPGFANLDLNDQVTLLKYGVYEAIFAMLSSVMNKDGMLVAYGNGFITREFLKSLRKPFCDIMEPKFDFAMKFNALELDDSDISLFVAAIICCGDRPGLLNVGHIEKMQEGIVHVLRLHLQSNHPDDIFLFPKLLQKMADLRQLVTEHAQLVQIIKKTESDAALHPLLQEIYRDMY

[3] = molecular target: T2, Peroxisome proliferator-activated receptor gamma (Homo sapiens, UniProt P37231); test: Binding affinity to PPARgamma LBD by fluorescence polarization based competitive binding assay
T2 sequence (P37231 whole entry): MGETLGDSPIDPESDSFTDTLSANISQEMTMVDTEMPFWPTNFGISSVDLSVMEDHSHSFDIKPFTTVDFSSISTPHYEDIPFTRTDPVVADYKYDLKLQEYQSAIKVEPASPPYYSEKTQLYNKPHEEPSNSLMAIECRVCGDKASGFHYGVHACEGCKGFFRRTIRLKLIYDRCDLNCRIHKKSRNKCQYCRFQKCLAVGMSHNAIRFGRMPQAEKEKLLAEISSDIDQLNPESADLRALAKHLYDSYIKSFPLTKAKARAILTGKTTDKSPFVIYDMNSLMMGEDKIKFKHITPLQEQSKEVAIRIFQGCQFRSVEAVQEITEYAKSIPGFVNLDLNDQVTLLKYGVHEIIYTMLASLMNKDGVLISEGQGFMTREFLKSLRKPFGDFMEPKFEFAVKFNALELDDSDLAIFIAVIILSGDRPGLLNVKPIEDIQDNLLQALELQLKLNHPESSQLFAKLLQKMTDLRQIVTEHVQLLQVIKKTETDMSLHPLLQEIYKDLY

[4] = molecular target: T2, Peroxisome proliferator-activated receptor gamma; test: Displacement of pan-PPAR fluormone from PPARgamma LBD by TR-FRET based LanthaScreen assay
[5] = molecular target: T3, Peroxisome proliferator-activated receptor gamma (Homo sapiens) (UniProt P37231); test: (§1) Agonist activity at PPARgamma LBD in human 293H DA cells after 16 hrs by TR-FRET activation reporter assay; type: functional, cell-based
T3 sequence (whole entry): T2 sequence (P37231 whole entry)
In short: (§2)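 GeneBLAzer PPARγ 293H DA cells plated at 30 000 cells/well, exposed to compound (0.1 to 10 000 nM; 0.1% DMSO final) for approximately 16 h. LiveBLAzer-FRET B/G substrate loaded for 2 h, then fluorescence read at 460 and 530 nm. […] EC50 from sigmoidal varying-slope fit. Triplicates, at least two independent experiments.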

[6] = molecular target: T2, Peroxisome proliferator-activated receptor gamma; test: as §1; type: functional, cell-based; in short: as §2
[7] = molecular target: T3, Peroxisome proliferator-activated receptor gamma (Homo sapiens); test: Agonist activity at PPARgamma LBD in human 293H DA cells after 16 hrs by TR-FRET activation reporter assay relative to rosiglitazone; type: functional, cell-based; in short: as §2
[8] = molecular target: T4, Peroxisome proliferator-activated receptor alpha (Homo sapiens, UniProt Q07869); test: Displacement of pan-PPAR fluormone from PPARalpha LBD by TR-FRET based LanthaScreen assay
T4 sequence (Q07869 whole entry): T1 sequence (whole entry)

[9] = molecular target: T5, Peroxisome proliferator-activated receptor delta (Homo sapiens, UniProt Q03181); test: Displacement of pan-PPAR fluormone from PPARdelta LBD by TR-FRET based LanthaScreen assay
T5 sequence (Q03181 whole entry): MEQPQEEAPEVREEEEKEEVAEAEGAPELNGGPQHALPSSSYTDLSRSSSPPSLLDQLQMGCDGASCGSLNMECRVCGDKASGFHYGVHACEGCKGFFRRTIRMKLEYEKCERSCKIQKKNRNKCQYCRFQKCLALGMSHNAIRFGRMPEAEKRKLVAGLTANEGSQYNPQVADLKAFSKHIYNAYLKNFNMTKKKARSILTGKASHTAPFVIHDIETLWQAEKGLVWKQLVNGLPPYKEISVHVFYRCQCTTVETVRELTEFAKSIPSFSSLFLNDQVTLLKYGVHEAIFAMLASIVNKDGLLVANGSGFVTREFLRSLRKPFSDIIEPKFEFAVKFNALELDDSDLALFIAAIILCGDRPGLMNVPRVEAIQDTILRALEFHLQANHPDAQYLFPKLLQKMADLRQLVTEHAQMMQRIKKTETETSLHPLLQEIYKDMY

[10] = organism: Homo sapiens; test: Selectivity ratio of EC50 for PPARalpha LBD to EC50 for PPARgamma LBD
[11] = molecular target: PPAR delta/gamma (Homo sapiens) (UniProt P37231+Q03181); test: Selectivity ratio of EC50 for PPARdelta LBD to EC50 for PPARgamma LBD
[12] = molecular target: T3, Peroxisome proliferator-activated receptor gamma (Homo sapiens); test: Binding affinity to PPARgamma LBD at >= 100 uM by fluorescence polarization based competitive binding assay
[13] = molecular target: T3, Peroxisome proliferator-activated receptor gamma (Homo sapiens); test: Displacement of pan-PPAR fluormone from PPARgamma LBD at >= 100 uM by TR-FRET based LanthaScreen assay

| SMILES | logP [1] | inhibition [2] | EC50 [3] | EC50 [4] | Activity [5] | EC50 [6] | Emax [7] | EC50 ([8]; read-out: EC50) | EC50 [9] | Ratio EC50 [10] | Ratio EC50 [11] | inhibition [12] | inhibition [13] | EC50 [8] |
| --- | --- | --- | --- | --- | --- | --- | --- | --- | --- | --- | --- | --- | --- | --- |
| CN(CCOc1ccc(CC2SC(=O)NC2=O)cc1)c1ccccn1 (stereo unspecified) [ROSIGLITAZONE] | 2.62 | inactive |  |  |  |  |  |  |  |  |  |  |  |  |
| O=C(Nn1cc([N+](=O)[O-])cn1)c1cccc(COc2ccc(Br)cc2)c1 | 3.71 |  | 5450 nM | 5450 nM | Dose-dependent effect | 682 nM | 68.7% | 11.4 µM | 21 µM | 2 | 4 |  |  |  |
| Cc1cc(SCc2sc(-c3ccc(C(F)(F)F)c(F)c3)nc2C)ccc1OCC(=O)O | 5.95 |  |  |  |  |  |  | 0.92 µM |  |  |  | inactive | inactive |  |
| CN(CCOc1ccc(C[C@H](Nc2ccccc2C(=O)c2ccccc2)C(=O)O)cc1)c1ccccn1 | 5.23 |  |  |  |  |  |  |  |  |  |  |  |  |  |
| O=C1NC(=S)NC(=O)C1=Cc1ccc(OCc2ccccc2)c(Cl)c1 | 3.11 |  | 325 nM | 215 nM | Dose-dependent effect | 467 nM | 91.6% |  |  |  |  |  |  | Not Active |
| CC(C)(Sc1ccc(CCN(CCCCC2CCCCC2)C(=O)NC2CCCCC2)cc1)C(=O)O [GW7647] | 8.02 |  |  |  |  |  |  |  |  |  |  | inactive | inactive |  |
| CCOC(=O)c1sc(N2C(=O)C(O)=C(C(=O)c3cccs3)C2c2ccc(C)o2)nc1C (stereo unspecified) | 2.39 | inactive | 2400 nM | 2400 nM | Dose-dependent effect | 594 nM | 77.5% |  | 26 µM |  | 10.8 |  |  |  |
